Calls of active or inactive are those of the source. The rule behind the calls is not given here.
Key:
[1] = test system: HT-29; test: Anti-necroptotic activity in human HT-29 cells assessed as inhibition of […]/SM-164/Z-VAD-fmk-induced necroptosis measured after 16 hrs by celltiter-glo luminescent cell viability assay; details: HT-29, 16 h
[2] = target: Receptor-interacting serine/threonine-protein kinase 3 (Homo sapiens, UniProt Q9Y572); test: Binding affinity to wild-type human partial length RIPK3 (M1 to Q307 residues) expressed in bacterial expression system after 1 hr by quantitative PCR based KINOMEscan assay
Chain of Receptor-interacting serine/threonine-protein kinase 3 (Q9Y572 whole entry, the tested form may be a part): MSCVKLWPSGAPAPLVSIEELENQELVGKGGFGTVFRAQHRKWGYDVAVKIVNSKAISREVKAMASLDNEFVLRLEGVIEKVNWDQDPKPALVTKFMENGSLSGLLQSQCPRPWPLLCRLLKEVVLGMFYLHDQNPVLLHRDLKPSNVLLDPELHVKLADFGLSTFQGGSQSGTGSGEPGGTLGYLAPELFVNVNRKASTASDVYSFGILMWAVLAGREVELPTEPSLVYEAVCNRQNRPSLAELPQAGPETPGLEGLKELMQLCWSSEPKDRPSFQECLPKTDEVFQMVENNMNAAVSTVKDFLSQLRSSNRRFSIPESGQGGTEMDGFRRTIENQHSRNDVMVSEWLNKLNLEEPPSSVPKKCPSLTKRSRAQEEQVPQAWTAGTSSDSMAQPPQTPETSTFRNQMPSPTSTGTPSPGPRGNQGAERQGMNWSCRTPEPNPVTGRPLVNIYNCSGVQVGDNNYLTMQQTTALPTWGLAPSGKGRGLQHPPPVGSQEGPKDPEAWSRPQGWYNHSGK
How it was run: (§1)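 KINOMEscan competition binding. Bound kinase eluted with 0.5 μM nonbiotinylated ligand for 30 min and quantified by qPCR. Duplicates averaged.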

[3] = target: T1, Receptor-interacting serine/threonine-protein kinase 1 (Homo sapiens, UniProt Q13546); test: Binding affinity to wild-type human partial length RIPK1 (M1 to K305 residues) expressed in bacterial expression system after 1 hr by quantitative PCR based KINOMEscan assay
T1 sequence (Q13546 whole entry): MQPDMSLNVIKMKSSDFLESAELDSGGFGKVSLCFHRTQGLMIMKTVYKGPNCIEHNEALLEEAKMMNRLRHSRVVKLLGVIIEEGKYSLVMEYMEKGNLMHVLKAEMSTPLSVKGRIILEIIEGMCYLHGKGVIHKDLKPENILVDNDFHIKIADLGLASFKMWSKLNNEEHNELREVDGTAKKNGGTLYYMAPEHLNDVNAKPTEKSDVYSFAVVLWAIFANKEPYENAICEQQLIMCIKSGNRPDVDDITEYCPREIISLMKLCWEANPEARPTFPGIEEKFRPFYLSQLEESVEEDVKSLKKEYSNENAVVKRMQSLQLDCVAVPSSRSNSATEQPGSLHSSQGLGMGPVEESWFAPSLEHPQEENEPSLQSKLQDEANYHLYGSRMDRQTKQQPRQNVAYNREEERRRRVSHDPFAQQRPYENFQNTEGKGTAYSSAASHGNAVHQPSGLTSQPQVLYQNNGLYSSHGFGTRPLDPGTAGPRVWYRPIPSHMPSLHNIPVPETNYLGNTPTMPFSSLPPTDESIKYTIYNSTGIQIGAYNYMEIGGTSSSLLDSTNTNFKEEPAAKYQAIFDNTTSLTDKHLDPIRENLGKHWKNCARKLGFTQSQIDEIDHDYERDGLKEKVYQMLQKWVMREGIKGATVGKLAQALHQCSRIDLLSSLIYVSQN
How it was run: as §1

[4] = Cytotoxicity against human HT-29 cells measured after 12 hrs by CellTiter-Glo Luminescent assay; type: cell-based
[5] = species: Homo sapiens; test: Selectivity ratio of Kd for human partial length RIPK1 (M1 to K305 residues) expressed in bacterial expression system to Kd for wild-type human partial length RIPK3 (M1 to Q307 residues) expressed in bacterial expression system
[6] = test system: Mus musculus; test: Protection against TNFalpha/Z-VAD-fmk-induced C57BL/6J mouse model of systemic inflammatory response syndrome assessed as increase in body temperature at 5 to 50 mg/kg, po administered via gavage 2 hrs prior to Z-VAD-fmk addition for 15 mins followed by TNFalpha stimulation for 1 hr and subsequent Z-VAD-fmk addition meaured up to 50 hrs post TNFalpha stimulation by electric thermometer; type: functional, organism-based
How it was run: (§2)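 Female C57BL/6 mice, fasted overnight, n=10 per group. Compound given by oral gavage at 5, 25 or 50 mg/kg 2 h before TNF. z-VAD-fmk 180 µg i.p., then 15 min later mTNF-α 400 µg/kg i.v. in endotoxin-free PBS, then a further 70 µg z-VAD-fmk i.p. 1 h later. Body temperature and survival followed, compared with vehicle by one-way ANOVA.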

[7] = test system: Mus musculus; test: Protection against TNFalpha/Z-VAD-fmk-induced C57BL/6J mouse model of systemic inflammatory response syndrome assessed as increase in mouse survial at 5 to 50 mg/kg, po administered via gavage 2 hrs prior to Z-VAD-fmk addition for 15 mins followed by TNFalpha stimulation for 1 hr and subsequent Z-VAD-fmk addition meaured up to 50 hrs post TNFalpha stimulation; type: functional, organism-based
How it was run: as §2

Row | Structure (SMILES) | EC50 [1] [µM] | Kd [2] [µM] | Kd [3] [µM] | CC50 at 12 h [4] [µM] | Ratio [5] | Activity [6] | Activity [7]
1 | O=C(Nc1nc2ccc(Oc3ccc(F)c(NCc4cccc(C(F)(F)F)c4)c3)cc2s1)C1CC1 | > 20 |  |  |  |  |  | 
2 | O=C(Nc1nc2ccc(Oc3ccc(F)c(NCc4ccc5c(c4)OCO5)c3)cc2s1)C1CC1 | > 20 |  |  |  |  |  | 
3 | O=C(Cc1ccccn1)Nc1cc(Oc2ccc3nc(NC(=O)C4CC4)sc3c2)ccc1F | 8.3 |  |  |  |  |  | 
4 | Cc1ccc(CC(=O)Nc2cc(Oc3ccc4nc(NC(=O)C5CC5)sc4c3)ccc2F)cc1C | 1.67 | 0.072 | 1.2 | > 50 |  |  | 
5 | Cc1cccc(NC(=O)Nc2cc(Oc3ccc4nc(NC(=O)C5CC5)sc4c3)ccc2F)c1 | 0.58 | 0.093 | 2.2 | > 50 | 23.6 |  | 
6 | O=C(Nc1nc2ccc(Oc3ccc(F)c(NS(=O)(=O)c4cccc(C(F)(F)F)c4)c3)cc2s1)C1CC1 | > 20 |  |  |  |  |  | 
7 | N#Cc1c(Oc2ccc(F)c(NC(=O)Cc3cccc(C(F)(F)F)c3F)c2)ccc2nc(NC(=O)C3CC3)sc12 | 2.03 |  |  |  |  |  | 
8 | CCC(=O)Nc1nc2ccc(Oc3ccc(F)c(NC(=O)Cc4cccc(C(F)(F)F)c4)c3)c(C#N)c2s1 | > 20 |  |  |  |  |  | 
9 | O=C(Cc1cccc(C(F)(F)F)c1Cl)Nc1cc(Oc2ccc3nc(NC(=O)C4CC4)sc3c2)ccc1F | > 20 |  |  |  |  |  | 
10 | N#Cc1c(Oc2ccc(F)c(NC(=O)Cc3cccc(C(F)(F)F)c3)c2)ccc2nc(NC(=O)OCc3ccccc3)sc12 | > 20 |  |  |  |  |  | 
11 | N#Cc1c(Oc2ccc(F)c(NC(=O)Cc3ccc([N+](=O)[O-])cc3)c2)ccc2nc(NC(=O)C3CC3)sc12 | > 20 |  |  |  |  |  | 
12 | O=C(Nc1nc2ccc(Oc3ccc(F)c(NC(=O)C4(c5cccc(C(F)(F)F)c5)CC4)c3)cc2s1)C1CC1 | > 20 |  |  | > 50 |  |  | 
13 | O=C(Cc1cccc(O)c1)Nc1cc(Oc2ccc3nc(NC(=O)C4CC4)sc3c2)ccc1F | > 20 |  |  |  |  |  | 
14 | O=C(Cc1ccccc1C(F)(F)F)Nc1cc(Oc2ccc3nc(NC(=O)C4CC4)sc3c2)ccc1F | 11.3 |  |  |  |  |  | 
15 | O=C(Cc1cccc(C(F)(F)F)n1)Nc1cc(Oc2ccc3nc(NC(=O)C4CC4)sc3c2)ccc1F | 0.32 | 0.28 | 0.22 | > 50 |  |  | 
16 | O=C(Cc1cccc(C(F)(F)F)c1)Nc1cc(Oc2ccc3nc(NC(=O)C4CC4)sc3c2)ccc1F |  |  |  |  |  | Active | Active
17 | Cc1cccc(CC(=O)Nc2cc(Oc3ccc4nc(NC(=O)C5CC5)sc4c3)ccc2F)c1 | 0.38 | 0.033 | 0.32 | > 50 |  |  | 
18 | CCCCCCCCC(=O)Nc1nc2ccc(Oc3ccc(F)c(NC(=O)Cc4cccc(C(F)(F)F)c4)c3)c(C#N)c2s1 | > 20 |  |  |  |  |  | 

Row | Structure (SMILES) | EC50 [1] [µM] | Kd [2] [µM] | Kd [3] [µM] | CC50 at 12 h [4] [µM] | Ratio [5] | Activity [6] | Activity [7]
19 | O=C(CCc1cccc(C(F)(F)F)c1)Nc1cc(Oc2ccc3nc(NC(=O)C4CC4)sc3c2)ccc1F | 0.65 | 0.79 | 0.51 | > 50 |  |  | 
20 | COc1cccc(CC(=O)Nc2cc(Oc3ccc4nc(NC(=O)C5CC5)sc4c3)ccc2F)c1 | 0.33 | 0.055 | 0.24 | > 50 |  |  | 
21 | N#Cc1c(Oc2ccc(F)c(NC(=O)Cc3cccc(C(F)(F)F)c3)c2)ccc2nc(NC(=O)c3ccccc3)sc12 | > 20 |  |  |  |  |  | 
22 | O=C(Cc1cccc([N+](=O)[O-])c1)Nc1cc(Oc2ccc3nc(NC(=O)C4CC4)sc3c2)ccc1F | 0.61 | 0.11 | 0.77 | > 50 |  |  | 
23 | Cn1cc(CC(=O)Nc2cc(Oc3ccc4nc(NC(=O)C5CC5)sc4c3)ccc2F)c2ccccc21 | 3.81 | 1.4 | 4.8 | > 50 |  |  | 
24 | COc1cccc(NC(=O)Nc2cc(Oc3ccc4nc(NC(=O)C5CC5)sc4c3)ccc2F)c1 | 1.37 | 0.069 | 3.6 | > 50 | 52.1 |  | 
25 | N#Cc1cccc(CC(=O)Nc2cc(Oc3ccc4nc(NC(=O)C5CC5)sc4c3)ccc2F)c1 | 1.29 | 0.12 | 0.78 | > 50 |  |  | 
26 | CC(=O)c1cccc(NC(=O)Nc2cc(Oc3ccc4nc(NC(=O)C5CC5)sc4c3)ccc2F)c1 | 1 | 0.053 | > 5 | > 50 | > 94.3 |  | 
27 | O=C(Cc1ccc(F)c(C(F)(F)F)c1)Nc1cc(Oc2ccc3nc(NC(=O)C4CC4)sc3c2)ccc1F | 0.4 | 0.13 | 0.59 | > 50 |  |  | 
28 | O=C(Cc1ccc2c(c1)OCO2)Nc1cc(Oc2ccc3nc(NC(=O)C4CC4)sc3c2)ccc1F | 2.32 | 0.081 | 1.1 | > 50 | 13 |  | 
29 | O=C(Cc1cccc(OC(F)(F)F)c1)Nc1cc(Oc2ccc3nc(NC(=O)C4CC4)sc3c2)ccc1F | 0.06 | 0.12 | 0.049 | > 50 |  |  | 
30 | O=C(Cc1cccc(C(F)(F)F)c1F)Nc1cc(Oc2ccc3nc(NC(=O)C4CC4)sc3c2)ccc1F | 0.49 | 0.099 | 0.51 | > 50 |  |  | 
31 | N#Cc1c(Oc2ccc(F)c(NC(=O)Cc3cccc(F)c3)c2)ccc2nc(NC(=O)C3CC3)sc12 | > 20 |  |  |  |  |  | 
32 | CCOC(=O)c1cccc(NC(=O)Nc2cc(Oc3ccc4nc(NC(=O)C5CC5)sc4c3)ccc2F)c1 | 7.74 | 0.072 | > 5 | > 50 | > 69.4 |  | 
33 | O=C(Cc1cc(C(F)(F)F)cc(C(F)(F)F)c1)Nc1cc(Oc2ccc3nc(NC(=O)C4CC4)sc3c2)ccc1F | 9.7 |  |  | > 50 |  |  | 
34 | N#Cc1c(Oc2ccc(F)c(NC(=O)c3cccc(C(F)(F)F)c3)c2)ccc2nc(NC(=O)C3CC3)sc12 | > 20 |  |  |  |  |  | 
35 | N#Cc1c(Oc2ccc(F)c(NC(=O)Cc3ccccc3)c2)ccc2nc(NC(=O)C3CC3)sc12 | > 20 |  |  |  |  |  | 
